≈ marks a conversion by molar mass, not a printed value.
Columns and labels:
[1] = test system: Mycobacterium tuberculosis; assay: Antitubercular activity against Mycobacterium tuberculosis H37Rv incubated at 37 degC for 7 days by microplate alamar blue assay; assay type: functional; conditions: for MIC: Mycobacterium tuberculosis, H37Rv, 168 h
How it was run: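 Mtb H37Rv was grown in 7H9 broth with glycerol, Casitone, 10% OADC and 0.05% Tween 80 to OD600 0.4. Compounds were 2-fold serially diluted from DMSO stocks in 7H9, and wells were inoculated at 2 × 10⁵ CFU/mL. After 7 days at 37 °C, Alamar Blue was added and read after a further 24 h. MIC was the lowest concentration preventing the blue-to-pink change.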

[2] = test system: Vero; assay: Cytotoxicity against african green monkey Vero cells; assay type: cell-based, Chlorocebus sabaeus
[3] = test system: Mycobacterium tuberculosis; assay: Antitubercular activity against Mycobacterium tuberculosis H37Rv incubated at 37 degC for 14 days in presence of 40% human serum by microplate alamar blue assay; assay type: functional; conditions: 336 h
How it was run: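 This is the MABA run in 7H9 broth containing 40% human serum. Compounds were 2-fold serially diluted, and wells were inoculated with H37Rv at 2 × 10⁵ CFU/mL. Incubation was at 37 °C for 14 days, then Alamar Blue was added. MIC was the lowest concentration preventing the blue-to-pink colour change.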

[4] = Chlorocebus sabaeus, Vero, read-out: IC50

O=C1c2ccc(Cl)cc2-n2c1nc1ccncc1c2=O
MIC [1]: 0.125 µg/mL (≈ 0.441 µM) | IC50 [2, 4]: 9 µg/mL (≈ 31.7 µM) | MIC [3]: 1 µg/mL

O=C1c2ccccc2-n2c1nc1ccc([N+](=O)[O-])cc1c2=O
MBC90 [1]: 32 µg/mL (≈ 109 µM) | MIC [1]: 16 µg/mL (≈ 54.6 µM) | IC50 [2, 4]: 64 µg/mL (≈ 218 µM) | MIC [3]: 32 µg/mL

O=C1c2cc([N+](=O)[O-])ccc2-n2c1nc1ncccc1c2=O
MBC90 [1]: 4 µg/mL (≈ 13.6 µM) | MIC [1]: 0.5 µg/mL (≈ 1.7 µM) | IC50 [2, 4]: < 0.2 µg/mL | MIC [3]: 4 µg/mL

O=C1c2ccc(Cl)cc2-n2c1nc1ncccc1c2=O
MIC [1]: 1 µg/mL (≈ 3.53 µM) | IC50 [2, 4]: 7 µg/mL (≈ 24.7 µM) | MIC [3]: 2 µg/mL

O=C1c2ccc(N3CCOCC3)cc2-n2c1nc1ncccc1c2=O
IC50 ([2]; vero): ND(Insoluble)

Nc1ccc2c(c1)C(=O)c1nc3ccccc3c(=O)n1-2
MIC [1]: 8 µg/mL (≈ 30.4 µM) | MIC [3]: 16 µg/mL

CC(C)(C)OC(=O)N1CCN(c2ccc3c(c2)-n2c(nc4ccncc4c2=O)C3=O)CC1
MIC [1]: 16 µg/mL (≈ 36.9 µM) | IC50 [2, 4]: 24 µg/mL (≈ 55.4 µM) | MIC [3]: > 32 µg/mL

O=C1c2cc(F)ccc2-n2c1nc1ncccc1c2=O
MBC90 [1]: 1 µg/mL (≈ 3.74 µM) | MIC [1]: 1 µg/mL (≈ 3.74 µM) | IC50 [2, 4]: 0.3 µg/mL (≈ 1.12 µM) | MIC [3]: 2 µg/mL

O=C1c2ccc(N3CCCCC3)cc2-n2c1nc1ccncc1c2=O
MIC [1]: 16 µg/mL (≈ 48.1 µM) | IC50 [2, 4]: 20 µg/mL (≈ 60.2 µM) | MIC [3]: > 32 µg/mL

O=C1C2=Nc3ncccc3CN2c2ccccc21
MIC [1]: 32 µg/mL (≈ 136 µM) | IC50 [2, 4]: 4.8 µg/mL (≈ 20.4 µM)

CCOC(=O)c1ccc2c(c1)C(=O)c1nc3c(OC)cccc3c(=O)n1-2
MBC90 [1]: 1 µg/mL (≈ 2.85 µM) | MIC [1]: 0.125 µg/mL (≈ 0.357 µM) | IC50 [2, 4]: 16 µg/mL (≈ 45.7 µM) | MIC [3]: 4 µg/mL

O=C1c2ccc(N3CCNCC3)cc2-n2c1nc1ccncc1c2=O
MIC [1]: > 4 µg/mL | IC50 [2, 4]: 11 µg/mL (≈ 33 µM) | MIC [3]: > 4 µg/mL

CC(C)(C)OC(=O)N1CCN(c2ccc3c(c2)-n2c(nc4ncccc4c2=O)C3=O)CC1
IC50 ([2]; vero): ND(Insoluble)

O=C1C2=Nc3ncccc3CN2c2ccc(Cl)cc21
MIC [1]: 16 µg/mL (≈ 59.3 µM) | IC50 [2, 4]: > 10 µg/mL

O=C1C2=Nc3ncccc3CN2c2ccc(OC(F)(F)F)cc21
MIC [1]: 16 µg/mL (≈ 50.1 µM) | IC50 [2, 4]: 4.4 µg/mL (≈ 13.8 µM)

COc1ccc2c(c1)C(=O)c1nc3ccccc3c(=O)n1-2
MBC90 [1]: 0.5 µg/mL (≈ 1.8 µM) | MIC [1]: 1 µg/mL (≈ 3.59 µM) | IC50 [2, 4]: 5.5 µg/mL (≈ 19.8 µM) | MIC [3]: 2 µg/mL

CCN(CCN(C)C)c1ccc2nc3n(c(=O)c2c1)-c1ccc(Cl)cc1C3=O
MBC90 [1]: 4 µg/mL (≈ 10.1 µM) | MIC [1]: 16 µg/mL (≈ 40.3 µM) | IC50 [2, 4]: 32 µg/mL (≈ 80.6 µM) | MIC [3]: 16 µg/mL

O=C1c2ccc(N3CCCCC3)cc2-n2c1nc1ncccc1c2=O
MIC [1]: 4 µg/mL (≈ 12 µM) | IC50 [2, 4]: 81 µg/mL (≈ 244 µM) | MIC [3]: 16 µg/mL

O=C1c2ccc(N3CCC(O)C3)cc2-n2c1nc1ccccc1c2=O (stereo not drawn)
MIC [1]: 8 µg/mL (≈ 24 µM) | IC50 [2, 4]: 27 µg/mL (≈ 81 µM) | MIC [3]: 8 µg/mL

O=C1c2ccc(N3CCNCC3)cc2-n2c1nc1ccccc1c2=O
MBC90 [1]: >2 µg/mL | MIC [1]: 0.5 µg/mL (≈ 1.5 µM) | IC50 [2, 4]: > 2 µg/mL | MIC [3]: > 2 µg/mL

O=C1c2ccc(N3CCOCC3)cc2-n2c1nc1ccncc1c2=O
MIC [1]: 32 µg/mL (≈ 95.7 µM) | IC50 [2, 4]: > 20 µg/mL | MIC [3]: > 32 µg/mL

Cl.O=C1c2ccc(N3CCNCC3)cc2-n2c1nc1ccccc1c2=O
MBC90 [1]: >16 µg/mL | MIC [1]: 8 µg/mL | IC50 [2, 4]: 16 µg/mL | MIC [3]: 8 µg/mL

O=C1c2ccc(N3CCCC3)cc2-n2c1nc1ccccc1c2=O
IC50 ([2]; vero): ND(Insoluble)

CS(=O)(=O)Nc1ccc2c(c1)C(=O)c1nc3ccccc3c(=O)n1-2
MBC90 [1]: 2 µg/mL (≈ 5.86 µM) | MIC [1]: 4 µg/mL (≈ 11.7 µM) | IC50 [2, 4]: > 8 µg/mL | MIC [3]: > 8 µg/mL

O=C1c2ccc(N3CCCCC3)cc2-n2c1nc1ccccc1c2=O
MIC [1]: > 128 µg/mL | IC50 [2, 4]: 18 µg/mL (≈ 54.3 µM) | MIC [3]: > 128 µg/mL

O=C1c2ccc(N3CCC(O)CC3)cc2-n2c1nc1ccccc1c2=O
MIC [1]: 16 µg/mL (≈ 46.1 µM) | IC50 [2, 4]: 31 µg/mL (≈ 89.2 µM) | MIC [3]: 16 µg/mL

O=C1c2cc(Br)ccc2-n2c1nc1ncccc1c2=O
MIC [1]: 16 µg/mL (≈ 48.8 µM) | IC50 [2, 4]: > 20 µg/mL | MIC [3]: 32 µg/mL

O=C1C2=Nc3ccccc3CN2c2ccc(OC(F)(F)F)cc21
MIC [1]: 0.125 µg/mL (≈ 0.393 µM) | IC50 [2, 4]: 1.3 µg/mL (≈ 4.08 µM) | MIC [3]: 0.5 µg/mL

Source: ChEMBL document CHEMBL2346548, “Design, synthesis, and structure-activity relationship studies of tryptanthrins as antitubercular agents” (J Nat Prod, 2013)
